ChEMBL document CHEMBL1955829, “Synthesis and biological evaluation of 4β-sulphonamido and 4β-[(4'-sulphonamido)benzamide]podophyllotoxins as DNA topoisomerase-IIα and apoptosis inducing agents” (2012)
Active and inactive are the calls of the source. No cut-off for these calls is given here.

Assays:
COLO 205 [1] = assay: Down regulation of topoisomerase 2beta in human COLO205 cells at 4 uM after 24 hrs by Western blotting analysis; type: functional, cell-based
Method in brief: (§1)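 Colo-205 cells treated 24 h at 4 µM and lysed in ice-cold RIPA with protease inhibitors and NaF. Protein measured by Bradford; 50 µg per lane run on 12% SDS-PAGE and transferred to PVDF. Membrane blocked 2 h, primary antibody (topo-IIα/β, p21, p16, pro-caspase-3, NF-kB p65) overnight at 4 °C, HRP secondary 1:2000 for 1 h, chemiluminescence detection; β-actin as loading control. Reduced procaspase-3 taken as caspase-3 activation.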

[2] = target: DNA topoisomerase 2-beta (Mus musculus) (UniProt Q64511); assay: Inhibition of topoisomerase 2beta in mouse embryonic fibroblasts after 1.5 hrs by comet assay; settings: concentration not given here
[3] = target: T1, Serine/threonine-protein kinase Chk1 (Homo sapiens) (UniProt O14757); assay: Increase in Chk1 phosphorylation at Ser345 in human COLO205 cells after 24 hrs; type: cell-based; settings: COLO 205
T1 sequence (whole entry): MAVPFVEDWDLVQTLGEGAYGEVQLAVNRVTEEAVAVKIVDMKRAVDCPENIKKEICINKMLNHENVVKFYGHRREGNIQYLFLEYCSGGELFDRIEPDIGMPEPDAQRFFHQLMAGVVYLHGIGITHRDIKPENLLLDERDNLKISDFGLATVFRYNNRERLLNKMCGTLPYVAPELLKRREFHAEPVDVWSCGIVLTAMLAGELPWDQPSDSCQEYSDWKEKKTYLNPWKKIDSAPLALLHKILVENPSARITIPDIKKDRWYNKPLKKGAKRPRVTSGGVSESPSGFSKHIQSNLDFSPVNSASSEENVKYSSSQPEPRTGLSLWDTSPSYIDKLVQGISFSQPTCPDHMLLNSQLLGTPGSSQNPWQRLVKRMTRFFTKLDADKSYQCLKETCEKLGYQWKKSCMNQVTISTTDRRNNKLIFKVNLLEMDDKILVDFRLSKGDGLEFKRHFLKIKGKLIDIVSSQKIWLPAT
Method in brief: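 Colo-205 cells on coverslips treated 24 h at 4 µM. Fixed in 4% paraformaldehyde, permeabilised with 0.2% Triton X-100, held in methanol overnight at 4 °C, and blocked with 1% BSA. Stained with anti-phospho-ATM (S1981) or anti-phospho-Chk1 (1:100) for 2 h at room temperature, then FITC anti-rabbit secondary for 1 h; DAPI/PI counterstain and confocal imaging.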

COLO 205 [4] = assay: Cytotoxicity against human COLO205 cells at 8 uM after 24 hrs by MTT assay; type: functional, cell-based
Method in brief: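 Colo-205 cells plated at 10,000 per well, left overnight, then exposed 24 h at 2, 4 or 8 µM. MTT added for 2 h at 37 °C, formazan dissolved in extraction buffer, and optical density read at 570 nm against untreated cells.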

COLO 205 [5] = assay: Cell cycle arrest in human COLO205 cells assessed as accumulation at G1 phase at 4 uM after 24 hrs by FACS analysis (reference value: 60.89%); type: functional
Method in brief: (§2)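 Colo-205 cells seeded at […] per 60 mm dish and treated 24 h at 4 µM; TSA arm used TSA at 4 µM for 12 h. Cells trypsinised, fixed in ice-cold 70% ethanol 30 min at 4 °C, RNase 1 mg/mL 30 min at 37 °C, then propidium iodide/citrate/Triton stain. DNA content of 20,000 events read by flow cytometry; phase percentages from histograms.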

COLO 205 [6] = assay: Cell cycle arrest in human COLO205 cells assessed as accumulation at S phase at 4 uM after 24 hrs by FACS analysis in presence of HDAC inhibitor, trichostatin A (reference value: 7.89%); type: functional; method in brief: as §2
COLO 205 [7] = assay: Cell cycle arrest in human COLO205 cells assessed as accumulation at G1 phase at 4 uM after 24 hrs by FACS analysis in presence of HDAC inhibitor, trichostatin A (reference value: 70.57%); type: functional; method in brief: as §2
[8] = target: DNA topoisomerase 2-alpha (Homo sapiens) (UniProt P11388); assay: Inhibition of topoisomerase 2alpha in human in COLO205 cells assessed as induction of single-strand DNA breaks at 4 uM after 24 hrs by comet assay; type: cell-based; settings: COLO 205
Method in brief: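 Colo-205 cells treated 24 h at 4 µM. Electrophoresis 20 min at 40 V in 0.5% TBE pH 8. Slides stained with SYBR green 30 min and imaged by fluorescence microscopy at 20×.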

COLO 205 [9] = assay: Down regulation of topoisomerase 2alpha in human COLO205 cells at 4 uM after 24 hrs by Western blotting analysis; type: functional, cell-based; method in brief: as §1

DNA topoisomerase 2-alpha (Homo sapiens), sequence (P11388 whole entry): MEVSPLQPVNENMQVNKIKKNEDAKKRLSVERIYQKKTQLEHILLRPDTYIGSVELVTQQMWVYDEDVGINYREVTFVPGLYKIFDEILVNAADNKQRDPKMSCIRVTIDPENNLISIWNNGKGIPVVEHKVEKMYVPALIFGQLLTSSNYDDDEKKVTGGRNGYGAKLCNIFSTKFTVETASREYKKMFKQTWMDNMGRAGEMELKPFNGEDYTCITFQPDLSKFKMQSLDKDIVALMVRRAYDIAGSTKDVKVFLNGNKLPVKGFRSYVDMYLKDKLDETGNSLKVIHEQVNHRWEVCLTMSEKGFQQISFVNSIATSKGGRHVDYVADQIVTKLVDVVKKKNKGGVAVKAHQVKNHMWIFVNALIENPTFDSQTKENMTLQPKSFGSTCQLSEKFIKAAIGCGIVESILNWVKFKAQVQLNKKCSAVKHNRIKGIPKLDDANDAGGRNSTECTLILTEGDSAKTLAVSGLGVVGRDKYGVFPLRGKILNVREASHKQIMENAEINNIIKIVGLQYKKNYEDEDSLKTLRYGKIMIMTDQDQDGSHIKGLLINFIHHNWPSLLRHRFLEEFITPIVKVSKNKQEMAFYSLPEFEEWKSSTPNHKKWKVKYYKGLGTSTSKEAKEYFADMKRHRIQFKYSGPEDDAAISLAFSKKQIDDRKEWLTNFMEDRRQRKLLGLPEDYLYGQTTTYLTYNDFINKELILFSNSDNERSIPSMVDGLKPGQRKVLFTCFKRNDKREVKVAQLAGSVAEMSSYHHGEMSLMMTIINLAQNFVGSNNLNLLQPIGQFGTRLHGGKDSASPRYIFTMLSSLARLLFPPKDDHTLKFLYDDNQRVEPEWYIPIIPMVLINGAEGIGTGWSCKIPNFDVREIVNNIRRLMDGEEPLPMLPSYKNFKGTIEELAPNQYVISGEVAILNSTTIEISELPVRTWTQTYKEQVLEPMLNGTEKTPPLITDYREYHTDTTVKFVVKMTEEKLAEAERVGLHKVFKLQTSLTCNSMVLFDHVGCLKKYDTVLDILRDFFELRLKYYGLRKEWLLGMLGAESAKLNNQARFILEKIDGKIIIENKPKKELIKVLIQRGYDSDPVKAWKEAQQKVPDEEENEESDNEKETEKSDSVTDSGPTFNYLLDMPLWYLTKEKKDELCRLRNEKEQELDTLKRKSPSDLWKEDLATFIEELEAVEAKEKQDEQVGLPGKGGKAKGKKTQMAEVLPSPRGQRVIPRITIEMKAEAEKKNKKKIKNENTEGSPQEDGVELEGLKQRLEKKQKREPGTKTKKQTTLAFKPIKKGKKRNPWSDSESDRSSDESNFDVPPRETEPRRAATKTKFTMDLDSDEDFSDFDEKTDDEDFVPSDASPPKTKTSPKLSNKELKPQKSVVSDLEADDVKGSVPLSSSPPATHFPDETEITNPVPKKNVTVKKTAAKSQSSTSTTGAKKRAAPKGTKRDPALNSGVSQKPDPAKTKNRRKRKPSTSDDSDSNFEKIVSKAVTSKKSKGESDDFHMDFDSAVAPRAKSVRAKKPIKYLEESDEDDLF
DNA topoisomerase 2-beta (Mus musculus), sequence (Q64511 whole entry): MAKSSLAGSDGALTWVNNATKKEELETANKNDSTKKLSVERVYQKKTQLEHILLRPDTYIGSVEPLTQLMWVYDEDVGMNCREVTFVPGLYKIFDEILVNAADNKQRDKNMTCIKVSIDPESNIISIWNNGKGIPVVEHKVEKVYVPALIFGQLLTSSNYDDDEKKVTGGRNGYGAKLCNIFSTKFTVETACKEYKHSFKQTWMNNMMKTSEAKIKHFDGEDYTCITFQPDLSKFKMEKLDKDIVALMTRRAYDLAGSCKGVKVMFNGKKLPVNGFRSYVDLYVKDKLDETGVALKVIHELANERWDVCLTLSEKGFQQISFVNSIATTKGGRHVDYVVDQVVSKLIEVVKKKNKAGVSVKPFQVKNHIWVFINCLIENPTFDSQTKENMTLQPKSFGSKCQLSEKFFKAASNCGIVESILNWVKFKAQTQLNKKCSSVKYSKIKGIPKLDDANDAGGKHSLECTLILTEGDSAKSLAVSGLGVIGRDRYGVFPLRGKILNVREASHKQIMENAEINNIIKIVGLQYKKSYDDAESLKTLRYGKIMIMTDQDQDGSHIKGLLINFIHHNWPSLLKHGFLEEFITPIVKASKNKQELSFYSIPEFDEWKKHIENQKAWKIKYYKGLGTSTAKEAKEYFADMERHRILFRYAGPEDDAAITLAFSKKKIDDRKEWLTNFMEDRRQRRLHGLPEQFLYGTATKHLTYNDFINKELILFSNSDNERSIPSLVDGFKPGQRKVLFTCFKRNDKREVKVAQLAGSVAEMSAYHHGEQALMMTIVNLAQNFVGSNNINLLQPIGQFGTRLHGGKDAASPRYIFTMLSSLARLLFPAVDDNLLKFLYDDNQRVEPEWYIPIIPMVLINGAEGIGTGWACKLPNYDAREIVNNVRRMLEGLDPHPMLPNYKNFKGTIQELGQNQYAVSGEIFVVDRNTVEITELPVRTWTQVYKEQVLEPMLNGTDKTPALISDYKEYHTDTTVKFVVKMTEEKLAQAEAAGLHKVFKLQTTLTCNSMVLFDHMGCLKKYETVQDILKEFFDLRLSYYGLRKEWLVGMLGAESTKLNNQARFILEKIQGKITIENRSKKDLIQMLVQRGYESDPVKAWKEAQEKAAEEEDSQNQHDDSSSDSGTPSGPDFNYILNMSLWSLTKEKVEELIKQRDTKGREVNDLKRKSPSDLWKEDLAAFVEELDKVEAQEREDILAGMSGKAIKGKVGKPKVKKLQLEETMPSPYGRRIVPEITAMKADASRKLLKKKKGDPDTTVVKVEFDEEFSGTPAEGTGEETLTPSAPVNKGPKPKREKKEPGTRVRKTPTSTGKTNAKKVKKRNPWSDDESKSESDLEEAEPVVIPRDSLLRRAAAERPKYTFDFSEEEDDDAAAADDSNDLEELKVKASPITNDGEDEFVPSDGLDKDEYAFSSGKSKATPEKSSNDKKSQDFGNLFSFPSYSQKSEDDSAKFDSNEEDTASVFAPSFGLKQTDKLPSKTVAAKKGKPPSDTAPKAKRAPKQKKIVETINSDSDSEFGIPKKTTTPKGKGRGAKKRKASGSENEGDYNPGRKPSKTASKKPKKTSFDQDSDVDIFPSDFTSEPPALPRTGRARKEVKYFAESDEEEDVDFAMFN

SMILES	Activity (COLO 205 [1])	inhibition [2] [%]	Activity [3]	Activity (COLO 205 [4])	Activity (COLO 205 [5]) [%]	Activity (COLO 205 [6]) [%]	Activity (COLO 205 [7]) [%]	inhibition [8]	Activity (COLO 205 [9])
COc1cc([C@@H]2c3cc4c(cc3[C@@H](O[C@@H]3O[C@@H]5CO[C@@H](C)O[C@H]5[C@H](O)[C@H]3O)[C@H]3COC(=O)[C@H]23)OCO4)cc(OC)c1O [ETOPOSIDE]	Active	100	Active	Active	12.82	8.55	21.74	Active	–
COC(=O)c1sccc1S(=O)(=O)N[C@@H]1c2cc3c(cc2[C@@H](c2cc(OC)c(OC)c(OC)c2)[C@H]2C(=O)OC[C@@H]21)OCO3	–	–	Active	Active	27.43	7.85	18.8	60%	Active
